# Measurements from publication PMC4554820 (Bioorganic & medicinal chemistry, 2015).
# “Also recorded” adds a separate entry of the source. Counter-ions that a name gives are not always drawn. Like-named read-outs stand apart in the source and are kept apart here.
# Columns and labels:
# [1] = PBS buffer, pH = 7.6; cited from earlier work
# GAPDH [2] = target: T1, GAPDH (Oryctolagus cuniculus, UniProt P46406); conditions: HPLC-HRMS, cited from earlier work; for Products, GAPDH tryptic peptide V233-R246: comparison/previous work
# T1 sequence (P46406 whole entry): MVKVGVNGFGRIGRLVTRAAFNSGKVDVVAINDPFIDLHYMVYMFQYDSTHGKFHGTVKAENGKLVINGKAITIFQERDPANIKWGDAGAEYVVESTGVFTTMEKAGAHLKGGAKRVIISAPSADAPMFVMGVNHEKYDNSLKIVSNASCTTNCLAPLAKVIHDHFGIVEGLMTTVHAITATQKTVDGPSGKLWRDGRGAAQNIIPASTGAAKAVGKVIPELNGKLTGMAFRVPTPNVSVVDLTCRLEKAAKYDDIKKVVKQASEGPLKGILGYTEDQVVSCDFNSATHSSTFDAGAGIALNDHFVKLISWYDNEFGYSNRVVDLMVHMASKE
# [3] = type: physicochemical; conditions: for k (min^−1) in 1:1 MeOH : 0.1 N NaOH / k (min^−1) in 1:1 MeOH : PBS / t1/2 (min) in 1:1 MeOH : 0.1 N NaOH: decomposition; for k (min^−1) in 1:1 MeOH : PBS: 1:1 MeOH:PBS (100 mM, pH 7.4), room temperature
# In short: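 The test compound in MeOH (1 mL) was mixed with 1 mL of 100 mM PBS pH 7.4 or 0.1 M NaOH in a sealed cuvette at rt. Loss of absorbance at 667 nm was read every 15 min for 10 h. Rate constants and half-lives came from the exponential decay.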
# [4] = Kinetic UV-vis decomposition in the presence of glutathione; type: physicochemical; conditions: PBS pH 7.4 + 2-fold GSH, room temperature
# [5] = system: porcine liver esterase (PLE); test: Kinetic UV-vis decomposition in the presence of porcine liver esterase; type: in vitro ADME; conditions: PBS buffer (3 % DMF) + PLE
# GAPDH [6] = target: T1, GAPDH; test: Reversibility of GAPDH inhibition by DTT; type: biochemical; conditions: GAPDH incubated with compound 1 hr, then DTT (10 mM) 1 hr
# GAPDH [7] = target: T1, GAPDH; test: HPLC-HRMS assay of GAPDH modification; type: biochemical; conditions: incubated 1 hr rt, tryptic digestion
# In short: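 Lyophilised GAPDH dissolved in 100 mM PBS pH 7.4, concentration set by A280 (ε 14600 M⁻¹cm⁻¹). Protein 100 µM final with test compound 1 mM final (added from MeOH stock) in water, 1 h rt. Trypsin digest (20:1 ratio) at 37 °C for 17 h, then diluted to 10 µM peptide. C18 LC with 0.1% formic acid water/MeOH gradient (5–95% over 10 min). Orbitrap HRMS, positive ESI. No-compound control.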
# [8] = system: human platelet aggregation induced by ADP; test: Platelet aggregation inhibition; type: cell-based; conditions: PRP, ADP 5 μM
# In short: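 Human PRP came from blood spun at 100 g for 10 min, and PPP from PRP spun at 4500 g for 10 min. PRP or PPP plus CaCl₂ (2 mM) went into wells. The test compound (100, 75, 50, 10 µM) was added for 20 min at rt, then ADP 5 µM. Light transmission was read every 20 s with double-orbital agitation and normalised to PPP = 100% and PRP = 0%.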
# [9] = system: human platelet activation induced by (ADP); test: Platelet activation inhibition; type: cell-based; conditions: for platelet activation inhibition: PRP, ADP 5 μM
# [10] = 1:1 MeOH:phosphate buffered saline, pH 7.4
SMILES,"Products, GAPDH tryptic peptide V233-R246 (GAPDH [2])","half-life at 30 mM [3, 10]",k (min^−1) in 1:1 MeOH : PBS [3],k (min^−1) in PBS + 2-fold GSH [4],t1/2 (min) in PBS + 2-fold GSH [4],% of GAPDH activity restored by the addition of DTT (GAPDH [6]),also measured
"O=NC1(OC(=O)C(F)(F)F)CCCCC1 [Compound 2, 1-nitrosocyclohexyl trifluoroacetate]",sulfinamide as a major product and sulfinic acid as a minor product,,,,,,t1/2 of HNO release [1]: 121 milliseconds (ms)
"CC(C)(C)C(=O)OC1(N=O)CCOCC1 [Compound 5, 4-Nitrosotetrahydro-2H-pyran-4-yl pivalate]",,31.7 h,0.00036 min⁻¹,0.007 min⁻¹,99 min,,half-life at 30 mM ([3]; 1:1 MeOH:0.1 N NaOH): 31.2 h; k (min^−1) in 1:1 MeOH : 0.1 N NaOH ([3]; 1:1 MeOH:0.1 N NaOH): 0.00037 min⁻¹
"[Na+].[Na+].[O-][N+]([O-])=NO [AS, Angeli’s salt (Na2N2O3, AS)]",sulfinamide as a major product and sulfinic acid as a minor product; also recorded: Sulfinamide; RSONH2; also recorded: Sulfinic acid; RSOOH,,,,,,"Products, GAPDH tryptic peptide I144-K160 (GAPDH [2]; comparison): Internal disulfide; RSSR"
"CC(=O)OC1(N=O)CCCCC1 [Compound 1, 1-nitrosocyclohexyl acetate]",sulfinic acid as a major product,,,,,,
"O=NC1(OC(=O)C(Cl)(Cl)Cl)CCOCC1 [Compound 6, 4-Nitrosotetrahydro-2H-pyran-4-yl 2,2,2-trichloroacetate]",,0.833 h,0.014 min⁻¹,0.173 min⁻¹,4 min,19%,"t1/2 (min) in 1:1 MeOH : 0.1 N NaOH ([3]; 1:1 MeOH:0.1 N NaOH): decompose immediately and Fast; decomposition rate constant k with PLE [5]: 0.087 min⁻¹; Products, GAPDH tryptic peptide I144-K160 (GAPDH [7]): Internal disulfide; RSSR; Products, GAPDH tryptic peptide V233-R246 (GAPDH [7]): Sulfinamide; RSONH2; also recorded: Sulfinic acid; RSOOH; inhibition of platelet aggregation ([8]; 10 μM, compared with positive control (PRP + ADP)): no effect; inhibition of platelet aggregation ([8]; 100 μM, 20 min incubation rt): Complete inhibition; inhibition of platelet aggregation ([8]; 50 and 75 μM): intermediate activities; platelet activation inhibition ([9]; 1 μM): lower activity; inhibition of expression of the activated marker (CD62P) ([9]; 10 μM, PRP incubated with ADP (2 μM)): 83%; platelet activation inhibition ([9]; 100, 75, 50, and 10 μM): potent and similar effect"
"CC(Cl)(Cl)C(=O)OC1(N=O)CCOCC1 [Compound 7, 4-Nitrosotetrahydro-2H-pyran-4-yl 2,2-dichloropropanoate]",,2 h,0.0058 min⁻¹,0.0578 min⁻¹,12 min,9%,"t1/2 (min) in 1:1 MeOH : 0.1 N NaOH ([3]; 1:1 MeOH:0.1 N NaOH): decompose immediately and Fast; decomposition rate constant k with PLE [5]: 0.03 min⁻¹; Products, GAPDH tryptic peptide I144-K160 (GAPDH [7]): Internal disulfide; RSSR; Products, GAPDH tryptic peptide V233-R246 (GAPDH [7]): Sulfinamide; RSONH2; also recorded: Sulfinic acid; RSOOH"
"CC(=O)OC1(N=O)CCOCC1 [Compound 4, 4-Nitrosotetrahydro-2H-pyran-4-yl acetate]",,13 h,0.00089 min⁻¹,0.011 min⁻¹,65 min,22%,half-life at 30 mM ([3]; 1:1 MeOH:0.1 N NaOH): 0.2 h; k (min^−1) in 1:1 MeOH : 0.1 N NaOH ([3]; 1:1 MeOH:0.1 N NaOH): 0.057 min⁻¹
